Measured values of several laboratories.
Each line is one published result; the experiments were not run side by side.
DNA dC->dU-editing enzyme APOBEC-3B: DNA dC->dU-editing enzyme APOBEC-3B (Homo sapiens, UniProt Q9UH17)
SLC6A2: Sodium-dependent noradrenaline transporter (SLC6A2, Homo sapiens, UniProt P23975)
FPR1: fMet-Leu-Phe receptor (FPR1, Homo sapiens, UniProt P21462)
CYSLTR1: Cysteinyl leukotriene receptor 1 (CYSLTR1, Homo sapiens, UniProt Q9Y271)
NQO2: Ribosyldihydronicotinamide dehydrogenase [quinone] (NQO2, Homo sapiens, UniProt P16083)
MC4R: Melanocortin receptor 4 (MC4R, Homo sapiens, UniProt P32245)

For `CC(CCC(=O)NCC(=O)O)C1CCC2C3C(O)CC4CC(O)CCC4(C)C3CC(O)C12C` (stereo not drawn), the inhibition was 23.7% (DNA dC->dU-editing enzyme APOBEC-3B; enzyme activity, inhibitor, fluorescence; 100 µM).
`Fc1ccc(C(c2ccc(F)cc2)c2nnnn2CCCCN2CCC(Cc3ccc(Cl)c(Cl)c3)CC2)cc1` has an inhibition of 75.9% (SLC6A2; transporter uptake, inhibitor; HEK293; 1 µM).
With `Nc1ncnc2c1ncn2C1OC(COP(=O)(O)OP(=O)(O)O)C(O)C1O` (stereo not drawn) the inhibition was 41.8% (DNA dC->dU-editing enzyme APOBEC-3B; enzyme activity, inhibitor, fluorescence; 100 µM).
The inhibition of `COc1ccccc1-c1c(C)oc2cc(OC(=O)c3cccs3)ccc2c1=O` is reported as 100% (FPR1; calcium signal, antagonist; 50 µM).
With `Fc1ccc(C(c2ccc(F)cc2)c2nnnn2CCCCN2CCC(Cc3ccccc3)CC2)cc1` the inhibition was 81% (SLC6A2; transporter uptake, inhibitor; HEK293; 1 µM).
`Cc1ccc(Nc2nccc(N(C)c3ccc4c(C)n(C)nc4c3)n2)cc1S(N)(=O)=O` gave an inhibition of -1% (Serine/threonine-protein kinase Chk2 (CHEK2, Homo sapiens, UniProt O96017, I157T); enzyme activity, inhibitor; 0.3 µM).
`O=c1c(-c2ccc(O)cc2)coc2c(OC3OC(CO)C(O)C(O)C3O)c(O)ccc12` (stereo not drawn) has an inhibition of 37.5% (DNA dC->dU-editing enzyme APOBEC-3B; enzyme activity, inhibitor, fluorescence; 100 µM).
`c1ccc(CCC2CCN(CCCCn3nnnc3C(c3ccccc3)c3ccccc3)CC2)cc1` gave an inhibition of 82.8% (SLC6A2; transporter uptake, inhibitor; HEK293; 1 µM).
For `CCN1CCN(Cc2ccc(NC(=O)c3ccc(C)c(Oc4ccnc5[nH]ccc45)c3)cc2C(F)(F)F)CC1`, the inhibition was -64.9% (Serine/threonine-protein kinase 10 (STK10, Homo sapiens, UniProt O94804); target engagement in cells, inhibitor, chemoproteomics; Huh-7; 10 µM).
For `CCN(Cc1ccccc1C(F)(F)F)C(=O)C1CCN(S(=O)(=O)c2ccc3[nH]ncc3c2)CC1`, the inhibition was 38% (CYSLTR1; ligand displacement, radioligand; 10 µM).
`Cc1nnc2sc(C(=O)NCc3ccc(S(=O)(=O)C(F)(F)F)cc3)c(N)c2c1C` gave an inhibition of 14% (Glutamate receptor ionotropic, NMDA 1 (Grin1, Rattus norvegicus, UniProt P35439); ligand displacement, radioligand; 10 µM).
For `Cc1c(COc2c(F)cc(F)cc2F)c2c(n1C)C(=O)C=C(NCCCN(C)C)C2=O`, the inhibition was 98% (NQO2; enzyme activity, inhibitor; 1 µM).
The inhibition of `Clc1ccc(CC2CCN(CCCCn3nnnc3C(c3ccccc3)c3ccccc3)CC2)cc1Cl` is reported as 63.9% (SLC6A2; transporter uptake, inhibitor; HEK293; 1 µM).
For `COc1ccccc1-c1c(C(F)(F)F)oc2cc(OC(=O)c3ccccc3)ccc2c1=O`, the inhibition was 90% (FPR1; calcium signal, antagonist; 50 µM).
`Clc1ccc(C(c2ccc(Cl)cc2)c2nnnn2CCCCN2CCN(CCCc3ccccc3)CC2)cc1` has an inhibition of 21.3% (SLC6A2; transporter uptake, inhibitor; HEK293; 1 µM).
For `COC(=O)Nc1nc2ccc(C(=O)c3cccs3)cc2[nH]1`, the inhibition was 25.9% (DNA dC->dU-editing enzyme APOBEC-3B; enzyme activity, inhibitor, fluorescence; 100 µM).
`O=C(c1ccc(F)cc1)N(Cc1ccccc1)C1CCCCC1` has an inhibition of -7% (CYSLTR1; ligand displacement; 10 µM).
The inhibition of `CC(=O)N[C@H]1CSSC[C@@H](C(=O)N[C@@H](Cc2c[nH]c3ccccc23)C(N)=O)NC(=O)[C@H](Cc2ccccc2)NC(=O)[C@H](CCCNC(=N)N)NC1=O` is reported as 0% (MC4R; ligand displacement, radioligand; 10 µM, 40 min).
With `Cc1oc2cc(OC(=O)c3ccco3)ccc2c(=O)c1-c1nc2ccccc2n1C` the inhibition was 100% (FPR1; calcium signal, antagonist; 50 µM).
With `Cc1c(COc2c(F)cc(F)cc2F)c2c(n1C)C(=O)C=C(NCCCN)C2=O` the inhibition was 97% (NQO2; cell-free assay, inhibitor; 1 µM).
With `CNC(=O)c1cc(Oc2ccc(NC(=O)Nc3ccc(Cl)c(C(F)(F)F)c3)cc2)ccn1` the inhibition was 0% (Serine/threonine-protein kinase Chk2 (CHEK2, Homo sapiens, UniProt O96017, R145W); enzyme activity, inhibitor; 10 µM).
For `CCc1cc2c(=O)c(-c3nc4ccccc4n3C)c(C)oc2cc1OC(C)=O`, the inhibition was 100% (FPR1; calcium signal, antagonist; 50 µM).
For `CC/C(=N\NC(=O)NCc1cccc(O)c1)c1ccc(O)c(C)c1O`, the inhibition was 1.5% (Fibroblast growth factor receptor 4 (FGFR4, Homo sapiens, UniProt P22455, V550E); enzyme activity, inhibitor; 0.1 µM).
With `O=C1N=C(N2CCCCN2)S/C1=C\c1ccc(F)cc1O` the inhibition was less than 10% (MC4R; ligand displacement, radioligand; 10 µM).
The inhibition of `Clc1ccc(C(c2ccccc2)c2nnnn2CCCCN2CCN(CCCc3ccccc3)CC2)cc1` (stereo not drawn) is reported as 63.6% (SLC6A2; transporter uptake, inhibitor; HEK293; 1 µM).
With `O=C(Oc1ccc2c(=O)c(-c3ccccc3Cl)c(C(F)(F)F)oc2c1)c1cccs1` the inhibition was 100% (FPR1; calcium signal, antagonist; 50 µM).
The inhibition of `Clc1ccc(C(c2ccccc2)c2nnnn2CCCCN2CCN(CC=Cc3ccccc3)CC2)cc1` (stereo not drawn) is reported as 50.4% (SLC6A2; transporter uptake, inhibitor; HEK293; 1 µM).
The inhibition of `Cc1oc2cc(OC(=O)c3ccco3)ccc2c(=O)c1-c1ccccc1` is reported as 100% (FPR1; calcium signal, antagonist; 50 µM).
`Clc1ccc(C(c2ccc(Cl)cc2)c2nnnn2CCCCN2CCC(c3ccccc3)CC2)cc1` has an inhibition of 34% (SLC6A2; transporter uptake, inhibitor; HEK293; 1 µM).
`COc1ccccc1-c1c(C)oc2cc(OC(=O)c3ccco3)ccc2c1=O` has an inhibition of 100% (FPR1; calcium signal, antagonist; 50 µM).
